Data as given in ChEMBL document CHEMBL1138835, “Inhibitors of multiple mutants of Plasmodium falciparum dihydrofolate reductase and their antimalarial activities” (J Med Chem, 2004).

Experiments:
[1] = molecular target: Bifunctional dihydrofolate reductase-thymidylate synthase (Plasmodium falciparum K1, UniProt P13922, C59R/I164L/S108N); assay: Binding affinity towards mutant dihydrofolate reductase (C59R+S108N+I164L DHFR) of Plasmodium falciparum
[2] = molecular target: Bifunctional dihydrofolate reductase-thymidylate synthase (Plasmodium falciparum K1, UniProt P13922, C59R/N51I/S108N); assay: Binding affinity towards mutant dihydrofolate reductase (N51I+C59R+S108N DHFR) of Plasmodium falciparum
KB [3] = assay: In vitro cytotoxicity against Plasmodium falciparum infected KB cell line; type: functional, cell-based; conditions: Homo sapiens
Method in brief: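 Cytotoxicity (IC50, μM) run against three mammalian lines: Vero (African green monkey kidney fibroblasts), KB (human epidermoid carcinoma) and BC (human breast cancer). Testing followed the Skehan et al. protocol.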

[4] = molecular target: Bifunctional dihydrofolate reductase-thymidylate synthase (Plasmodium falciparum K1, UniProt P13922); assay: Binding affinity towards wild-type dihydrofolate reductase of Plasmodium falciparum.
BC [5] = assay: Relative antiplasmodial activity to cytotoxicity in Plasmodium falciparum Csl-2 infected BC cells; type: functional
KB [6] = assay: Relative antiplasmodial activity to cytotoxicity in Plasmodium falciparum Csl-2 infected KB cells; type: functional
Vero [7] = assay: Relative antiplasmodial activity to cytotoxicity in Plasmodium falciparum Csl-2 infected Vero cells; type: functional
BC [8] = assay: Relative antiplasmodial activity to cytotoxicity in Plasmodium falciparum TM4/8.2 infected BC cells; type: functional
KB [9] = assay: Relative antiplasmodial activity to cytotoxicity in Plasmodium falciparum TM4/8.2 infected KB cells; type: functional
KB [10] = assay: Relative antiplasmodial activity to cytotoxicity in Plasmodium falciparum V1/S infected KB cells; type: functional
Vero [11] = assay: Relative antiplasmodial activity to cytotoxicity in Plasmodium falciparum V1/S infected Vero cells; type: functional
Vero [12] = assay: Relative antiplasmodial activity to cytotoxicity in Plasmodium falciparum TM4/8.2 infected Vero cells; type: functional
[13] = system: Bifunctional dihydrofolate reductase-thymidylate synthase (Plasmodium falciparum K1), P13922 [UNDEFINED MUTATION]; assay: Ratio of binding affinity for mutant (C59R+S108N+I164L) to that of wild type dihydrofolate reductase
Method in brief: (§1)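 Each ratio is Ki for the mutant PfDHFR divided by Ki for wild-type PfDHFR. The recombinant enzymes were expressed in E. coli BL21(DE3)pLysS and purified on methotrexate-Sepharose. Ki was derived assuming inhibitors compete with substrate binding.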

[14] = molecular target: Bifunctional dihydrofolate reductase-thymidylate synthase (Plasmodium falciparum K1) (UniProt P13922); assay: Ratio of binding affinity for mutant (N51I+C59R+S108N) to that of wild type dihydrofolate reductase; method in brief: as §1
[15] = system: Bifunctional dihydrofolate reductase-thymidylate synthase (Plasmodium falciparum K1), P13922 [UNDEFINED MUTATION]; assay: Ratio of binding affinity for mutant (N51I+C59R+S108N+I164L) to that of wild type dihydrofolate reductase; method in brief: as §1
[16] = molecular target: Bifunctional dihydrofolate reductase-thymidylate synthase (Plasmodium falciparum K1, UniProt P13922, C59R/I164L/N51I/S108N); assay: Binding affinity towards mutant dihydrofolate reductase (N51I+C59R+S108N+I164L DHFR) of Plasmodium falciparum
BC [17] = assay: In vitro cytotoxicity against BC cell line.; conditions: Homo sapiens
[18] = system: Bifunctional dihydrofolate reductase-thymidylate synthase (Plasmodium falciparum K1), P13922 [UNDEFINED MUTATION]; assay: Ratio of binding affinity for mutant (A16V+S108T) to that of wild type dihydrofolate reductase; method in brief: as §1

Bifunctional dihydrofolate reductase-thymidylate synthase (Plasmodium falciparum K1, UniProt P13922), sequence (P13922 whole entry): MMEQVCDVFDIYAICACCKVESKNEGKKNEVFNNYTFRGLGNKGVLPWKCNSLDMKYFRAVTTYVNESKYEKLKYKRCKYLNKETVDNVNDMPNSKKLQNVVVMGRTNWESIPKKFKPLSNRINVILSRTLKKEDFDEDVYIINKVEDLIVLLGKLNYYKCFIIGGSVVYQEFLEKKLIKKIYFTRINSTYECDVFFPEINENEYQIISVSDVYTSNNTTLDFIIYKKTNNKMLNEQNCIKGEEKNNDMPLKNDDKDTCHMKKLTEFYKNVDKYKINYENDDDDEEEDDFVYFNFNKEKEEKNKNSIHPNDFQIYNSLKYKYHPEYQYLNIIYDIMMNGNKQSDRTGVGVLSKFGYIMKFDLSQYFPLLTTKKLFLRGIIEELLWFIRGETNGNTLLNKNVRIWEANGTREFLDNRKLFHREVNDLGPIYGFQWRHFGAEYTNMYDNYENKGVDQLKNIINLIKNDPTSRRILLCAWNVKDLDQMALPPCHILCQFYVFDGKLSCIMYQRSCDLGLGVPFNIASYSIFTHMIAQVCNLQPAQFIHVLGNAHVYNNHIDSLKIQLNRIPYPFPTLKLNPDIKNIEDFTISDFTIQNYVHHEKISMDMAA
Bifunctional dihydrofolate reductase-thymidylate synthase (Plasmodium falciparum K1), P13922 [UNDEFINED MUTATION], sequence (P13922 whole entry, looked up, stated change not applied): as the sequence (P13922 whole entry) above
Bifunctional dihydrofolate reductase-thymidylate synthase (Plasmodium falciparum K1, UniProt P13922, C59R/I164L/S108N), sequence (P13922 whole entry, looked up, stated change not applied): as the sequence (P13922 whole entry) above
Bifunctional dihydrofolate reductase-thymidylate synthase (Plasmodium falciparum K1, UniProt P13922, C59R/N51I/S108N), sequence (P13922 whole entry, looked up, stated change not applied): as the sequence (P13922 whole entry) above
Bifunctional dihydrofolate reductase-thymidylate synthase (Plasmodium falciparum K1), sequence (P13922 whole entry, looked up): as the sequence (P13922 whole entry) above
Bifunctional dihydrofolate reductase-thymidylate synthase (Plasmodium falciparum K1, UniProt P13922, C59R/I164L/N51I/S108N), sequence (P13922 whole entry, looked up, stated change not applied): as the sequence (P13922 whole entry) above

Row | Structure (SMILES) | Ki [1] | Ki [2] | IC50 (KB [3]) | Ki [4] | Safety ratio (BC [5]) | Safety ratio (KB [6]) | Safety ratio (Vero [7]) | Safety ratio (BC [8]) | Safety ratio (KB [9]) | Safety ratio (KB [10]) | Safety ratio (Vero [11]) | Safety ratio (Vero [12]) | Ratio [13] | Ratio [14] | Ratio [15] | Ki [16] | IC50 (BC [17]) | Ratio [18]
1 | Nc1nc(N)c(-c2ccccc2)c(CCCc2ccccc2)n1 | 1.9 nM | 1.1 nM | 150000 nM | 0.5 nM | 92.6 | 55.6 | >18.5 | 1191 | 714 | 17.4 | >5.8 | >238 | 3.8 | 2.2 | 9.4 | 4.7 nM | 250000 nM | –
2 | Nc1nc(N)c(-c2ccc(Cl)cc2)c(CCCc2ccccc2)n1 | 63 nM | 15.1 nM | – | 0.7 nM | – | – | – | – | – | – | – | – | 90 | 21.6 | 243 | 170 nM | – | –
3 | CCc1nc(N)nc(N)c1-c1ccc2c(c1)OCO2 | 121 nM | 8.3 nM | – | 1.1 nM | – | – | – | – | – | – | – | – | 110 | 7.5 | 244 | 269 nM | – | –
4 | COc1ccc(CCCc2nc(N)nc(N)c2-c2cccc(Cl)c2)cc1 | 2.9 nM | 1.3 nM | – | 2.2 nM | 1.1 | 5.6 | 1.1 | 7.3 | 36.6 | 3.2 | 0.6 | 7.3 | 1.3 | 0.6 | 0.9 | 2 nM | 3000 nM | –
5 | COC(=O)CCCc1nc(N)nc(N)c1-c1cccc(Cl)c1 | 1.8 nM | 0.77 nM | – | 0.5 nM | – | – | – | – | – | – | – | – | 3.6 | 1.5 | 5.4 | 2.7 nM | – | –
6 | CC1N=C(N)N=C(N)N1c1ccc(Cl)cc1 (stereo unspecified) | 1580 nM | 134 nM | – | 4.1 nM | – | – | – | – | – | – | – | – | 386 | 32.7 | 592 | 2430 nM | – | 31
7 | COC(=O)CCCc1nc(N)nc(N)c1-c1ccc(Cl)cc1 | 145 nM | 29.3 nM | – | 0.3 nM | – | – | – | – | – | – | – | – | 483 | 97.7 | 1200 | 360 nM | – | –
8 | CCc1nc(N)nc(N)c1-c1ccc(Cl)c(Cl)c1 [ETOPRINE] | 41 nM | 3.1 nM | – | 1 nM | – | – | – | – | – | – | – | – | 41 | 3.1 | 53 | 53 nM | – | –
9 | COC(=O)CCCc1nc(N)nc(N)c1-c1ccccc1 | 15 nM | 3.3 nM | – | 0.6 nM | – | – | – | – | – | – | – | – | 25 | 5.5 | 40 | 24 nM | – | –
10 | CCc1nc(N)nc(N)c1-c1ccc(C)cc1 | 88 nM | 6.9 nM | – | 0.4 nM | – | – | – | – | – | – | – | – | 220 | 17.2 | 710 | 284 nM | – | –
11 | CCCCCCc1nc(N)nc(N)c1-c1ccccc1 | 0.7 nM | 0.4 nM | – | 0.3 nM | 89.3 | 37.7 | 18.3 | 4467 | 1883 | 17.7 | 8.6 | 917 | – | – | – | 1.4 nM | – | –
12 | Cc1nc(N)nc(N)c1-c1cccc(Cl)c1 | 9.8 nM | 6.5 nM | – | 1.9 nM | – | – | – | – | – | – | – | – | 5.2 | 3.4 | 7.4 | 14 nM | – | –
13 | Nc1nc(N)c(-c2cccc(Cl)c2)c(CCOCCCOc2ccccc2)n1 | 1.3 nM | 0.7 nM | 6400 nM | 0.4 nM | 1.7 | 2.2 | 5.2 | 14 | 18.3 | 1.4 | 3.3 | 42.9 | 3.2 | 1.7 | 4.2 | 1.7 nM | 4900 nM | –
